Test results reported in ChEMBL document CHEMBL2346503, “Synthesis and evaluation of novel (18)F-labeled spirocyclic piperidine derivatives as σ1 receptor ligands for positron emission tomography imaging” (J Med Chem, 2013).

Columns and labels:
[1] = test system: Stomach; assay: Biodistribution in ICR mouse stomach assessed per organ at 370 kBq, iv after 120 mins by gamma-counting analysis; type: ADME, organism-based; settings: in vivo, 2 h
Procedure, shortened: (§1)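 Male ICR mice, n = 5 per time point, given the radiotracer in saline (370 kBq, 0.1 mL) by intravenous injection. Killed by decapitation at 2, 30, 60 or 120 min. Organs were excised, weighed and gamma-counted with decay correction. Uptake is expressed as % injected dose per gram of wet tissue against diluted standards of the injected material; stomach and intestine are expressed as % injected dose per organ. Mean ± SD.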

[2] = test system: Spleen; assay: Biodistribution in ICR mouse spleen at 370 kBq, iv after 120 mins by gamma-counting analysis; type: ADME, organism-based; settings: in vivo, 2 h; procedure, shortened: as §1
[3] = test system: Liver; assay: Biodistribution in ICR mouse liver at 370 kBq, iv after 120 mins by gamma-counting analysis; type: ADME, organism-based; settings: in vivo, 2 h
Procedure, shortened: (§2)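 Male ICR mice (n = 5 per group) got 370 kBq tracer in 0.1 mL saline by iv injection. They were decapitated at 2, 30, 60 or 120 min, and organs were weighed and γ-counted. %ID/g was found against diluted aliquots of the injected dose, decay-corrected, and given as mean ± SD.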

[4] = test system: Heart; assay: Biodistribution in ICR mouse heart at 370 kBq, iv after 120 mins by gamma-counting analysis; type: ADME, organism-based; settings: in vivo, 2 h; procedure, shortened: as §2
[5] = test system: Brain; assay: Biodistribution in ICR mouse brain at 370 kBq, iv after 120 mins by gamma-counting analysis; type: ADME, organism-based; settings: in vivo, 2 h; procedure, shortened: as §2
[6] = test system: Blood; assay: Biodistribution in ICR mouse blood at 370 kBq, iv after 120 mins by gamma-counting analysis; type: ADME, organism-based; settings: in vivo, 2 h; procedure, shortened: as §2
[7] = test system: Bone; assay: Biodistribution in ICR mouse bone at 370 kBq, iv after 60 mins by gamma-counting analysis; type: ADME, organism-based, Bone element; settings: in vivo, 1 h; procedure, shortened: as §2
[8] = Ratio of drug uptake from ICR mouse brain to blood after 60 mins; type: ADME, tissue-based; settings: brain and blood
[9] = test system: Muscle tissue; assay: Biodistribution in ICR mouse muscle at 370 kBq, iv after 60 mins by gamma-counting analysis; type: ADME, organism-based; settings: in vivo, 1 h; procedure, shortened: as §1
[10] = test system: Stomach; assay: Biodistribution in ICR mouse stomach assessed per organ at 370 kBq, iv after 60 mins by gamma-counting analysis; type: ADME, organism-based; settings: in vivo, 1 h; procedure, shortened: as §1
[11] = test system: Lung; assay: Biodistribution in ICR mouse lung at 370 kBq, iv after 60 mins by gamma-counting analysis; type: ADME, organism-based; settings: in vivo, 1 h; procedure, shortened: as §1
[12] = test system: Spleen; assay: Biodistribution in ICR mouse spleen at 370 kBq, iv after 60 mins by gamma-counting analysis; type: ADME, organism-based; settings: in vivo, 1 h; procedure, shortened: as §1
[13] = test system: Liver; assay: Biodistribution in ICR mouse liver at 370 kBq, iv after 60 mins by gamma-counting analysis; type: ADME, organism-based; settings: in vivo, 1 h; procedure, shortened: as §2
[14] = test system: Brain; assay: Biodistribution in ICR mouse brain at 370 kBq, iv after 60 mins by gamma-counting analysis; type: ADME, organism-based; settings: in vivo, 1 h; procedure, shortened: as §2
[15] = test system: Intestine; assay: Biodistribution in ICR mouse intestine assessed per organ at 370 kBq, iv after 30 mins by gamma-counting analysis; type: ADME, organism-based; settings: in vivo, 0.5 h
Procedure, shortened: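 Male ICR mice (n = 5) got 370 kBq iv in 0.1 mL saline and were decapitated at 2, 30, 60 or 120 min. Whole intestine was γ-counted and expressed as percent injected dose per organ, decay-corrected, mean ± SD.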

[16] = test system: Kidney; assay: Biodistribution in ICR mouse kidney at 370 kBq, iv after 30 mins by gamma-counting analysis; type: ADME, organism-based; settings: in vivo, 0.5 h; procedure, shortened: as §2
[17] = test system: Stomach; assay: Biodistribution in ICR mouse stomach assessed per organ at 370 kBq, iv after 30 mins by gamma-counting analysis; type: ADME, organism-based; settings: in vivo, 0.5 h; procedure, shortened: as §1
[18] = test system: Lung; assay: Biodistribution in ICR mouse lung at 370 kBq, iv after 30 mins by gamma-counting analysis; type: ADME, organism-based; settings: in vivo, 0.5 h; procedure, shortened: as §2
[19] = test system: Spleen; assay: Biodistribution in ICR mouse spleen at 370 kBq, iv after 30 mins by gamma-counting analysis; type: ADME, organism-based; settings: in vivo, 0.5 h; procedure, shortened: as §1
[20] = test system: Heart; assay: Biodistribution in ICR mouse heart at 370 kBq, iv after 30 mins by gamma-counting analysis; type: ADME, organism-based; settings: in vivo, 0.5 h; procedure, shortened: as §2
[21] = test system: Blood; assay: Biodistribution in ICR mouse blood at 370 kBq, iv after 30 mins by gamma-counting analysis; type: ADME, organism-based; settings: in vivo, 0.5 h; procedure, shortened: as §2
[22] = Ratio of drug uptake from ICR mouse brain to blood after 2 mins; type: ADME, tissue-based; settings: brain and blood
[23] = test system: Muscle tissue; assay: Biodistribution in ICR mouse muscle at 370 kBq, iv after 2 mins by gamma-counting analysis; type: ADME, organism-based; settings: in vivo; procedure, shortened: as §1
[24] = test system: Bone; assay: Biodistribution in ICR mouse bone at 370 kBq, iv after 2 mins by gamma-counting analysis; type: ADME, organism-based, Bone element; settings: in vivo; procedure, shortened: as §2
[25] = test system: Stomach; assay: Biodistribution in ICR mouse stomach assessed per organ at 370 kBq, iv after 2 mins by gamma-counting analysis; type: ADME, organism-based; settings: in vivo; procedure, shortened: as §1
[26] = test system: Lung; assay: Biodistribution in ICR mouse lung at 370 kBq, iv after 2 mins by gamma-counting analysis; type: ADME, organism-based; settings: in vivo; procedure, shortened: as §2
[27] = test system: Kidney; assay: Biodistribution in ICR mouse kidney at 370 kBq, iv after 2 mins by gamma-counting analysis; type: ADME, organism-based; settings: in vivo; procedure, shortened: as §2
[28] = test system: Spleen; assay: Biodistribution in ICR mouse spleen at 370 kBq, iv after 2 mins by gamma-counting analysis; type: ADME, organism-based; settings: in vivo; procedure, shortened: as §1
[29] = test system: Liver; assay: Biodistribution in ICR mouse liver at 370 kBq, iv after 2 mins by gamma-counting analysis; type: ADME, organism-based; settings: in vivo; procedure, shortened: as §2
[30] = test system: Blood; assay: Biodistribution in ICR mouse blood at 370 kBq, iv after 2 mins by gamma-counting analysis; type: ADME, organism-based; settings: in vivo; procedure, shortened: as §2
[31] = Lipophilicity, log D of the compound at pH 7.4 by shake flask method; type: physicochemical; settings: buffer
Procedure, shortened: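 Shake flask: radiotracer (370 kBq) in 3 mL 1-octanol plus 3 mL 0.05 M sodium phosphate buffer pH 7.4, vortexed 3 min at room temperature, then centrifuged. Both phases were gamma-counted and log D = log(cpm/mL octanol ÷ cpm/mL buffer). The octanol layer was repartitioned until values were consistent. Triplicate, repeated three times.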

[32] = test system: Bone; assay: Biodistribution in ICR mouse bone at 370 kBq, iv after 60 mins by gamma-counting analysis in presence of haloperidol relative to control; type: ADME, organism-based, Bone element; settings: in vivo, 1 h
Procedure, shortened: (§3)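 Male ICR mice (n = 5) got saline or haloperidol (0.1 mL, 1.0 mg/kg) via tail vein 5 min before 370 kBq tracer iv. Tissues were taken 60 min later and γ-counted as %ID/g (intestine as %ID/organ). Control and blocked groups were compared by two-tailed independent Student's t test, p ≤ 0.05.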

[33] = test system: Intestine; assay: Biodistribution in ICR mouse intestine assessed per organ at 370 kBq, iv after 60 mins by gamma-counting analysis in presence of haloperidol relative to control; type: ADME, organism-based; settings: in vivo, 1 h; procedure, shortened: as §3
[34] = test system: Stomach; assay: Biodistribution in ICR mouse stomach assessed per organ at 370 kBq, iv after 60 mins by gamma-counting analysis in presence of haloperidol relative to control; type: ADME, organism-based; settings: in vivo, 1 h
Procedure, shortened: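 Male ICR mice, n = 5 per group, received saline (0.1 mL) or haloperidol (0.1 mL, 1.0 mg/kg) via tail vein 5 min before the radiotracer (370 kBq, 0.1 mL, iv). Killed by decapitation at 60 min. Tissues were excised, weighed and gamma-counted. Values are % ID/g (stomach as % ID/organ) and percent change versus saline controls, compared by two-tailed independent Student's t test, p ≤ 0.05.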

[35] = test system: Kidney; assay: Biodistribution in ICR mouse kidney at 370 kBq, iv after 60 mins by gamma-counting analysis in presence of haloperidol relative to control; type: ADME, organism-based; settings: in vivo, 1 h; procedure, shortened: as §3
[36] = test system: Liver; assay: Biodistribution in ICR mouse liver at 370 kBq, iv after 60 mins by gamma-counting analysis in presence of haloperidol relative to control; type: ADME, organism-based; settings: in vivo, 1 h; procedure, shortened: as §3
[37] = test system: Heart; assay: Biodistribution in ICR mouse heart at 370 kBq, iv after 60 mins by gamma-counting analysis in presence of haloperidol relative to control; type: ADME, organism-based; settings: in vivo, 1 h; procedure, shortened: as §3

Row | Compound | Drug uptake [1] | Drug uptake [2] | Drug uptake [3] | Drug uptake [4] | Drug uptake [5] | Drug uptake [6] | Drug uptake [7] | Kp at 1 h [8] | Drug uptake [9] | Drug uptake [10] | Drug uptake [11] | Drug uptake [12] | Drug uptake [13] | Drug uptake [14] | Drug uptake [15] | Drug uptake [16] | Drug uptake [17] | Drug uptake [18] | Drug uptake [19] | Drug uptake [20] | further results
1 | [18F]CCOc1ccc(CN2CCC3(CC2)OCc2ccccc23)cc1 | 0.89 %ID | 9.09 % ID/g | 13.6 % ID/g | 8.54 % ID/g | 8.99 % ID/g | 1.2 % ID/g | 4.27 % ID/g | 11.4 | 4.41 % ID/g | 0.9 %ID | 25.21 % ID/g | 8.52 % ID/g | 13.87 % ID/g | 9.1 % ID/g | 8.02 %ID | 13.16 % ID/g | 1.09 %ID | 25.89 % ID/g | 8.2 % ID/g | 14.39 % ID/g | Drug uptake [21]: 0.72 % ID/g; Kp at 2 min [22]: 4.7; Drug uptake [23]: 5.45 % ID/g; Drug uptake [24]: 2.74 % ID/g; Drug uptake [25]: 1.45 %ID; Drug uptake [26]: 47.91 % ID/g; Drug uptake [27]: 18.76 % ID/g; Drug uptake [28]: 4.84 % ID/g; Drug uptake [29]: 8.46 % ID/g; Drug uptake [30]: 1.71 % ID/g; logD [31]: 2.41; Drug uptake [32]: 18%; Drug uptake [33]: -7%; Drug uptake [34]: 208%; Drug uptake [35]: -47%; Drug uptake [36]: -64%; Drug uptake [37]: -61%
2 | [18F]CCOCCOCCOc1ccc(CN2CCC3(CC2)OCc2ccccc23)cc1 | 2.03 %ID | 3.91 % ID/g | 4.14 % ID/g | 3.25 % ID/g | 3.91 % ID/g | 3.52 % ID/g | 4.51 % ID/g | 1.4 | 2.64 % ID/g | 1.45 %ID | 3.73 % ID/g | 5.43 % ID/g | 6.32 % ID/g | 4.63 % ID/g | 6.72 %ID | 5.09 % ID/g | 2 %ID | 4.46 % ID/g | 7.64 % ID/g | 2.95 % ID/g | Drug uptake [21]: 2.96 % ID/g; Kp at 2 min [22]: 2.9; Drug uptake [23]: 3.22 % ID/g; Drug uptake [24]: 3.38 % ID/g; Drug uptake [25]: 2.19 %ID; Drug uptake [26]: 20.68 % ID/g; Drug uptake [27]: 16.45 % ID/g; Drug uptake [28]: 5.35 % ID/g; Drug uptake [29]: 5.83 % ID/g; Drug uptake [30]: 1.97 % ID/g; logD [31]: 1.9; Drug uptake [32]: -26%; Drug uptake [33]: 30%; Drug uptake [34]: 28%; Drug uptake [35]: 11%; Drug uptake [36]: -36%; Drug uptake [37]: 17%
